Data taken from ChEMBL document CHEMBL1155534, “Tetracyclic sulfones as potent gamma-secretase inhibitors: synthesis and structure-activity relationship studies” (Bioorg Med Chem Lett, 2010).

Key:
[1] = Inhibition of gamma-secretase-mediated cleavage of human APP expressed in HEK293 cells assessed as reduction in amyloid beta42 production; type: cell-based
[2] = Inhibition of gamma secretase
[3] = Inhibition of gamma-secretase-mediated cleavage of human APP expressed in HEK293 cells assessed as reduction in amyloid beta40 production; type: cell-based
Method in brief: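 HEK293 cells expressing human APP carrying Swedish and London mutations, in fresh medium with inhibitor for 4 h. Aβ40 in conditioned medium measured by ECL; IC50 derived.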

[4] = Plasma protein binding in human; type: ADME, cell-free; conditions: read-out: PPB (converted)
[5] = Clearance in human hepatocyte pre million cells; type: ADME, cell-based, Liver; conditions: hepatocytes
Mus musculus [6] = assay: Reduction in amyloid beta 40 level in non-transgenic mouse brain at 10 mg/kg, po; type: ADME, organism-based; parameters: dose 10 mg/kg, route oral; scale not given: the % may be the effect or the level left; conditions: in vivo
Method in brief: (§1)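 Non-transgenic mice given 10 mg/kg orally; Aβ40 reduction expressed as percent relative to vehicle controls, mean values (n = 5).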

Mus musculus [7] = assay: Reduction in amyloid beta 40 level in non-transgenic mouse plasma at 10 mg/kg, po; type: ADME, organism-based; parameters: dose 10 mg/kg, route oral; scale not given: the % may be the effect or the level left; conditions: in vivo; method in brief: as §1
hERG (KCNH2) = hERG (KCNH2) (Homo sapiens, UniProt Q12809); assay: Inhibition of human ERG assessed as rubidium efflux at 5 ug/ml
Chain of hERG (KCNH2) (Q12809 whole entry): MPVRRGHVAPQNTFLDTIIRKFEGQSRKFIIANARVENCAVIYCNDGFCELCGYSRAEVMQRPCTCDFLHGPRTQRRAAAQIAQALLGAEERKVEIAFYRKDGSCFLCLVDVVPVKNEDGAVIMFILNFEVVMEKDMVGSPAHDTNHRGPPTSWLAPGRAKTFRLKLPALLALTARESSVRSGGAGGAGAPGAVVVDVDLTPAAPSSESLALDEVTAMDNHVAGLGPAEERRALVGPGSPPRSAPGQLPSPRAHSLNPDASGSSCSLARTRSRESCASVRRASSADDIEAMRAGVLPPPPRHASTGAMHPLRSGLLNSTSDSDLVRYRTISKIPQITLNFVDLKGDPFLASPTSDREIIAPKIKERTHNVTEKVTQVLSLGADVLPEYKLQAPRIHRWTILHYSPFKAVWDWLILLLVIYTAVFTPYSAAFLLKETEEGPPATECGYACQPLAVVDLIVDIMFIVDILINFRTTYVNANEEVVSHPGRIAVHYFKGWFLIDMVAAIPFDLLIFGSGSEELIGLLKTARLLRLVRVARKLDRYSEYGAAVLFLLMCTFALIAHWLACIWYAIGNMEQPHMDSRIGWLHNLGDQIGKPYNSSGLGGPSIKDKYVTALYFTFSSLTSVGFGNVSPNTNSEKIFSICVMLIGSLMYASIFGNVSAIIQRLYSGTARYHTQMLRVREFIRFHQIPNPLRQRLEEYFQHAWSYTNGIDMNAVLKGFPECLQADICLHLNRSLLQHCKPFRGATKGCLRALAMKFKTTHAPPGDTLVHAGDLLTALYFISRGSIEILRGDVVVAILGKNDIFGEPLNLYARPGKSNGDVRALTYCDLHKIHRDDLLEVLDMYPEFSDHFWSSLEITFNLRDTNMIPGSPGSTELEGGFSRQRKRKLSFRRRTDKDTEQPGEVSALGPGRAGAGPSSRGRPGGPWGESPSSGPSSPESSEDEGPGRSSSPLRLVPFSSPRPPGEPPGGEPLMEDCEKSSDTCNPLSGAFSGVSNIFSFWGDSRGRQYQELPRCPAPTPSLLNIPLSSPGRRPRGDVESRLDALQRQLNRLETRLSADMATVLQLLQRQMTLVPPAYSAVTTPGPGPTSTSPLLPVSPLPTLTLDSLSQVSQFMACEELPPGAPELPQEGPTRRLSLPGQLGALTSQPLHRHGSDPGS

Compound	IC50 [1]	IC50 [2]	IC50 [3]	fraction unbound [4]	hepatocyte CLint [5]	Activity (Mus musculus [6])	Activity (Mus musculus [7])	inhibition at 5 ug/ml (hERG (KCNH2))
O=C(O)CC1C[C@@H]2[C@@H](CC[C@@]3(S(=O)(=O)c4ccc(C(F)(F)F)cc4)c4c(F)ccc(F)c4OC[C@@H]23)NS1(=O)=O (stereo not given in full)	1200 nM	48.3 nM	930 nM	–	–	–	–	–
NC(=O)CC1C[C@@H]2[C@@H](CC[C@@]3(S(=O)(=O)c4ccc(C(F)(F)F)cc4)c4c(F)ccc(F)c4OC[C@@H]23)NS1(=O)=O (stereo not given in full)	4 nM	–	–	–	–	–	–	–
O=C(O)CCC1C[C@@H]2[C@@H](CC[C@@]3(S(=O)(=O)c4ccc(C(F)(F)F)cc4)c4c(F)ccc(F)c4OC[C@@H]23)NS1(=O)=O (stereo not given in full)	64 nM	17 nM	40.6 nM	–	–	–	–	–
C/C=C/CC1C[C@@H]2[C@@H](CC[C@@]3(S(=O)(=O)c4ccc(C(F)(F)F)cc4)c4c(F)ccc(F)c4OC[C@@H]23)NS1(=O)=O (stereo not given in full)	–	14.6 nM	–	–	–	–	–	–
O=S1(=O)N[C@@H]2CC[C@@]3(S(=O)(=O)c4ccc(C(F)(F)F)cc4)c4c(F)ccc(F)c4OC[C@H]3[C@@H]2CC1C/C=C/c1ccccc1 (stereo not given in full)	–	60.9 nM	–	–	–	–	–	–
C[C@@H]1C[C@@H]2[C@@H](CC[C@@]3(S(=O)(=O)c4ccc(C(F)(F)F)cc4)c4c(F)ccc(F)c4OC[C@@H]23)NS1(=O)=O	0.5 nM	1.6 nM	1 nM	0.027	0.4 µL/min/1e6 cells	57%	72%	4%
COCC1C[C@@H]2[C@@H](CC[C@@]3(S(=O)(=O)c4ccc(C(F)(F)F)cc4)c4c(F)ccc(F)c4OC[C@@H]23)NS1(=O)=O (stereo not given in full)	8 nM	9 nM	7.8 nM	–	–	–	–	–
O=S1(=O)N[C@@H]2CC[C@@]3(S(=O)(=O)c4ccc(C(F)(F)F)cc4)c4c(F)ccc(F)c4OC[C@H]3[C@@H]2CC1CCN1CCOCC1 (stereo not given in full)	–	48.4 nM	–	–	–	–	–	–
C=CCC1C[C@@H]2[C@@H](CC[C@@]3(S(=O)(=O)c4ccc(C(F)(F)F)cc4)c4c(F)ccc(F)c4OC[C@@H]23)NS1(=O)=O (stereo not given in full)	2 nM	7.7 nM	7 nM	–	–	–	–	–

Second part, led by results:

IC50 [1]	IC50 [2]	IC50 [3]	fraction unbound [4]	hepatocyte CLint [5]	Activity (Mus musculus [6])	Activity (Mus musculus [7])	Compound	inhibition at 5 ug/ml (hERG (KCNH2))
1 nM	5.5 nM	3 nM	–	–	–	–	CCCC1C[C@@H]2[C@@H](CC[C@@]3(S(=O)(=O)c4ccc(C(F)(F)F)cc4)c4c(F)ccc(F)c4OC[C@@H]23)NS1(=O)=O (stereo not given in full)	–
–	45.5 nM	–	–	–	–	–	O=S1(=O)N[C@@H]2CC[C@@]3(S(=O)(=O)c4ccc(C(F)(F)F)cc4)c4c(F)ccc(F)c4OC[C@H]3[C@@H]2CC1CCN1CCCC1 (stereo not given in full)	–
4.9 nM	9.5 nM	3.8 nM	–	–	–	–	O=S1(=O)N[C@@H]2CC[C@@]3(S(=O)(=O)c4ccc(C(F)(F)F)cc4)c4c(F)ccc(F)c4OC[C@H]3[C@@H]2CC1CCCO (stereo not given in full)	–
2 nM	1.9 nM	5 nM	0.019	0.3 µL/min/1e6 cells	42%	84%	CC[C@@H]1C[C@@H]2[C@@H](CC[C@@]3(S(=O)(=O)c4ccc(C(F)(F)F)cc4)c4c(F)ccc(F)c4OC[C@@H]23)NS1(=O)=O	10%
–	30 nM	–	–	–	–	–	O=S1(=O)CC[C@@H]2[C@@H](CC[C@@]3(S(=O)(=O)c4ccc(C(F)(F)F)cc4)c4c(F)ccc(F)c4OC[C@@H]23)N1	–
